The results in this text go back to ChEMBL document CHEMBL3272012, “5-(Tetradecyloxy)-2-furancarboxylic acid and related hypolipidemic fatty acid-like alkyloxyarylcarboxylic acids” (J Med Chem, 1977).

Series [1] relates to Rattus norvegicus. The experiment in a line: Hypolipidemic activity in Wistar rat assessed as reduction in plasma triglyceride level at 472 umol/kg/day administered through diet for 4 days. It counts as functional. The note with it: 96 h.
The subject of series [2] is Rattus norvegicus. The experiment in a line: Hypolipidemic activity in Wistar rat assessed as reduction in plasma cholesterol level at 472 umol/kg/day administered through diet for 4 days. It is filed as functional. As to conditions: 96 h. The method, boiled down:
(§1)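 Young male Wistar rats, 170-190 g initial weight, groups of six, given compound mixed thoroughly into Purina Lab Chow ad libitum for 4 or 10 days as stated. Daily dose calculated from food consumption and body weight. Bled by cardiac puncture at end of treatment; plasma cholesterol measured by automated procedure. Expressed as percent reduction versus simultaneous untreated control group; Student's t test.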

Series [3] deals with Rattus norvegicus. The series is described as follows: Increase in liver weight in Wistar rat at 472 umol/kg/day administered through diet for 4 days. It counts as ADME, organism-based. As to conditions: in vivo, po, 96 h.
Series [4] deals with Rattus norvegicus. The experiment in a line: Increase in cholesterol level in Wistar rat liver at 472 umol/kg/day administered through diet for 4 days. It counts as ADME, organism-based. The note with it: in vivo, po, 96 h.
Series [5] has as its system Rattus norvegicus. The experiment in a line: Hypolipidemic activity in Wistar rat assessed as reduction in plasma triglyceride level at 311 umol/kg/day administered through diet for 10 days. It is filed as functional. The note with it: 240 h. The method, boiled down: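 Young male Wistar rats, 170-190 g initial weight, six per group, fed drug mixed thoroughly into Purina Lab Chow ad libitum for the stated days; daily dose calculated from food consumption and body weight. Bled by cardiac puncture at end; plasma cholesterol and triglycerides by automated procedures, expressed as percent reduction versus simultaneous untreated controls; Student's t test.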

In series [6] the test system is Rattus norvegicus. The series is described as follows: Hypolipidemic activity in Wistar rat assessed as reduction in plasma cholesterol level at 311 umol/kg/day administered through diet for 10 days. It counts as functional. The note with it: 240 h. The method, boiled down:
(§2)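 Young male Wistar rats, 170-190 g at start, in groups of six, given compound mixed into Purina Lab Chow ad libitum for 4 or 10 days as stated. Daily dose was calculated from food consumption and body weight. Plasma was taken by cardiac puncture at the end and cholesterol measured by automated procedure. Results are % reduction versus a concurrent untreated control group, with Student's t test.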

Series [7] concerns Rattus norvegicus. The series is described as follows: Increase in liver weight in Wistar rat at 311 umol/kg/day administered through diet for 10 days. It counts as ADME, organism-based. The note with it: in vivo, po, 240 h.
Series [8] concerns Rattus norvegicus. The series is described as follows: Increase in cholesterol level in Wistar rat liver at 311 umol/kg/day administered through diet for 10 days. It is filed as ADME, organism-based. The note with it: in vivo, po, 240 h.
Series [9] relates to Rattus norvegicus. The series is described as follows: Hypolipidemic activity in Wistar rat assessed as reduction in plasma triglyceride level at 401 umol/kg/day administered through diet for 4 days. It counts as functional. The note with it: 96 h. In outline: (§3)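 Young male Wistar rats (initial weight 170-190 g), groups of six, fed compound mixed into Purina Lab Chow ad libitum for 4 or 10 days; daily dose calculated from food consumption and body weight. Bled by cardiac puncture; plasma cholesterol and triglycerides by automated procedures; percent reduction versus simultaneous untreated controls, Student's t test.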

For series [10], the system named is Rattus norvegicus. The experiment in a line: Hypolipidemic activity in Wistar rat assessed as reduction in plasma cholesterol level at 401 umol/kg/day administered through diet for 4 days. It is filed as functional. The note with it: 96 h. In outline: as §2
In series [11] the test system is Rattus norvegicus. The experiment in a line: Increase in liver weight in Wistar rat at 401 umol/kg/day administered through diet for 4 days. It is filed as ADME, organism-based. The note with it: in vivo, po, 96 h. The method, boiled down: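 Male Wistar rats (170-190 g initial), groups of six, dosed via diet ad libitum for 4 or 10 days, daily dose from food consumption. Liver wet weight measured, expressed as g/100 g final body weight, compared with untreated controls run simultaneously.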

In series [12] the test system is Rattus norvegicus. The experiment in a line: Increase in cholesterol level in Wistar rat liver at 401 umol/kg/day administered through diet for 4 days. It is filed as ADME, organism-based. As to conditions: in vivo, po, 96 h.
Series [13] relates to Rattus norvegicus. The experiment in a line: Hypolipidemic activity in Wistar rat assessed as reduction in plasma triglyceride level at 538 umol/kg/day administered through diet for 10 days. It counts as functional. As to conditions: 240 h.
Series [14] concerns Rattus norvegicus. The series is described as follows: Hypolipidemic activity in Wistar rat assessed as reduction in plasma cholesterol level at 538 umol/kg/day administered through diet for 10 days. It is filed as functional. As to conditions: 240 h. The method, boiled down: as §1
Series [15] relates to Rattus norvegicus. The series is described as follows: Increase in cholesterol level in Wistar rat liver at 538 umol/kg/day administered through diet for 10 days. It is filed as ADME, organism-based. The note with it: in vivo, po, 240 h.
Series [16] has as its system Rattus norvegicus. The series is described as follows: Increase in liver weight in Wistar rat at 538 umol/kg/day administered through diet for 10 days. It counts as ADME, organism-based. As to conditions: in vivo, po, 240 h.
The test system of series [17] is Rattus norvegicus. The experiment in a line: Hypolipidemic activity in Wistar rat assessed as reduction in plasma triglyceride level at 385 umol/kg/day administered through diet for 4 days. It counts as functional. As to conditions: 96 h. In outline: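 Young male Wistar rats (170-190 g initial weight), groups of six, fed test compound mixed into Purina Lab Chow ad libitum; daily dose calculated from food consumption and body weight. Bled by cardiac puncture at end of treatment; plasma triglycerides measured by automated procedure. Results given as percent reduction versus a simultaneous untreated control group, with significance by Student's t test.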

In series [18] the test system is Rattus norvegicus. The series is described as follows: Hypolipidemic activity in Wistar rat assessed as reduction in plasma cholesterol level at 385 umol/kg/day administered through diet for 4 days. It counts as functional. As to conditions: 96 h. In outline:
as §2

The subject of series [19] is Rattus norvegicus. The experiment in a line: Increase in cholesterol level in Wistar rat liver at 385 umol/kg/day administered through diet for 4 days. It counts as ADME, organism-based. As to conditions: in vivo, po, 96 h.
The test system of series [20] is Rattus norvegicus. The experiment in a line: Increase in liver weight in Wistar rat at 385 umol/kg/day administered through diet for 4 days. It is filed as ADME, organism-based. The note with it: in vivo, po, 96 h.
Series [21] deals with Rattus norvegicus. The series is described as follows: Hypolipidemic activity in Wistar rat assessed as reduction in plasma triglyceride level at 477 umol/kg/day administered through diet for 4 days. It is filed as functional. The note with it: 96 h.
The test system of series [22] is Rattus norvegicus. The series is described as follows: Hypolipidemic activity in Wistar rat assessed as reduction in plasma cholesterol level at 477 umol/kg/day administered through diet for 4 days. It is filed as functional. The note with it: 96 h. In outline: as §1
The test system of series [23] is Rattus norvegicus. The experiment in a line: Increase in liver weight in Wistar rat at 477 umol/kg/day administered through diet for 4 days. It counts as ADME, organism-based. As to conditions: in vivo, po, 96 h.
Series [24] relates to Rattus norvegicus. The series is described as follows: Increase in cholesterol level in Wistar rat liver at 477 umol/kg/day administered through diet for 4 days. It counts as ADME, organism-based. As to conditions: in vivo, po, 96 h.
Series [25] deals with Rattus norvegicus. The experiment in a line: Hypolipidemic activity in Wistar rat assessed as reduction in plasma triglyceride level at 640 umol/kg/day administered through diet for 10 days. As to conditions: 240 h. It is filed as functional.
In series [26] the test system is Rattus norvegicus. The experiment in a line: Hypolipidemic activity in Wistar rat assessed as reduction in plasma cholesterol level at 640 umol/kg/day administered through diet for 10 days. It counts as functional. As to conditions: 240 h. The method, boiled down:
as §3

The subject of series [27] is Rattus norvegicus. The series is described as follows: Increase in cholesterol level in Wistar rat liver at 640 umol/kg/day administered through diet for 10 days. It counts as ADME, organism-based. The note with it: in vivo, po, 240 h.
The test system of series [28] is Rattus norvegicus. The experiment in a line: Increase in liver weight in Wistar rat at 640 umol/kg/day administered through diet for 10 days. It is filed as ADME, organism-based. As to conditions: in vivo, po, 240 h.

`CCCCCCCCCCCCCCOc1ccc(CC(=O)OC)cc1`: the inhibition in vivo at 472 µmol/kg was 23% in series [1] and 0% in series [2]. Also, the Activity is 8% in [3] and 0% in series [4].
On to `CCCCCCCCCCCCCCCCOc1ccc(C(=O)CC(=O)O)cc1`, for which the figures for the inhibition in vivo at 311 µmol/kg in [5] and in [6] were 49% and 29%, respectively. Besides, the Activity in series [7] and in series [8] was 0% each time.
As for `CCCCCCCCCCCCCCOc1ccc(CCC(=O)OC)cc1`, the inhibition in vivo at 401 µmol/kg in series [9] stood at 73%; in series [10], 41%. Moreover, the Activity in series [11] is 17%; in series [12], 15%.
For `CCCCCCCCc1ccc(C(=O)O)cc1`, the inhibition in vivo at 538 µmol/kg in [13] is 21%; in series [14] it was 6%. In addition, the Activity in series [15] and in [16] was 11% each time.
In the case of `CCCCCCCCCCCCCCOc1ccc(COC(=O)OCC)cc1`, the inhibition in vivo at 385 µmol/kg turned out to be 70% in [17] and 38% in [18]. Moreover, the Activity in [19] stood at 12%; in series [20], 11%.
On to `CCCCCCCCCCCCCCOc1ccc(CO)cc1`, for which the figures for the inhibition in vivo at 477 µmol/kg in [21] and in series [22] were 41% and 35%, respectively. Besides, the Activity in series [23] was found to be 17%; in series [24], 33%.
On to `CCCCCCCCCCc1ccc(C(=O)O)cc1`, for which the inhibition in vivo at 640 µmol/kg in series [25] stood at 63%; in [26], 32%. In addition, the figures for the Activity in [27] and in series [28] were 43% and 18%, respectively.

The inhibition in vivo is how much of the control response was suppressed.
